Measurements: ChEMBL document CHEMBL1938383, “Novel 5- and 6-subtituted benzothiazoles with improved physicochemical properties: potent S1P₁ agonists with in vivo lymphocyte-depleting activity” (Bioorg Med Chem Lett, 2012)

Key:
[1] = biological target: T1, Sphingosine 1-phosphate receptor 1 (Homo sapiens, UniProt P21453); test: Agonist activity at human S1P1 receptor expressed in U20S cells coexpressing eGFP assessed as receptor internalization after 1 hr by microscopy analysis; assay type: functional, cell-based, U2OS
How it was run: (§1)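 hS1P1–eGFP U2OS cells held in serum-free medium 2 h, then exposed to compound 1 h at 37 °C. Cells fixed in 4% formaldehyde, nuclei stained with Hoechst, imaged by automated microscopy. Potency and efficacy from GFP-containing endosomes per cell plotted against concentration. Efficacy expressed relative to 0.200 µM S1P.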

[2] = biological target: T1, Sphingosine 1-phosphate receptor 1; test: Agonist activity at human S1P1 receptor expressed in U20S cells coexpressing eGFP assessed as receptor internalization after 1 hr by microscopy analysis relative to S1P1; assay type: functional, cell-based; details: U2OS; how it was run: as §1
[3] = biological target: T2, Sphingosine 1-phosphate receptor 3 (Homo sapiens, UniProt Q99500); test: Agonist activity at human S1P3 receptor expressed in CHO cells coexpressing Gq/i5 protein by calcium flux assay; assay type: functional, cell-based
How it was run: (§2)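 Ca²⁺ flux read-out in CHO cells stably co-expressing human S1P3 and chimeric Gq/i5 G-protein.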

[4] = biological target: T2, Sphingosine 1-phosphate receptor 3; test: Agonist activity at human S1P3 receptor expressed in CHO cells coexpressing Gq/i5 protein by calcium flux assay relative to control; assay type: functional, cell-based; how it was run: as §2
[5] = system: Rattus norvegicus; test: Immunosuppressive activity in Lewis rat assessed as reduction of circulating lymphocytes at 10 mg/kg, po after 4 hrs; assay type: functional; set-up: scale not given: the % may be the effect or the level left
How it was run: (§3)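 Female Lewis rats (250 g, 6–8 wk), acclimatized ≥1 week, N = 5/group. Given vehicle (20% captisol in water) or 10 mg/kg compound in 20% captisol/water by oral gavage (10 mL/kg). Killed by CO₂ 4 h post-dose, blood taken by cardiac puncture. Total blood lymphocytes counted and total plasma concentration measured. Significance vs vehicle by ANOVA/Dunnett's test.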

[6] = Plasma concentration in Lewis rat at 10 mg/kg, po after 4 hrs; assay type: ADME, organism-based; set-up: dose 10 mg/kg, route oral; how it was run: as §3
[7] = Ratio of plasma concentration in Lewis rat at 10 mg/kg, po after 4 hrs to EC50 for human S1P1 receptor expressed in U20S cells; assay type: ADME, organism-based; set-up: dose 10 mg/kg, route oral; details: in vivo
[8] = organism: Homo sapiens; test: Selectivity ratio of EC50 for human S1P3 receptor to EC50 for human S1P1 receptor
[9] = system: Rattus norvegicus; test: Immunosuppressive activity in Lewis rat assessed as reduction of circulating lymphocytes at 1 mg/kg, po after 24 hrs; assay type: functional; set-up: scale not given: the % may be the effect or the level left

T2 sequence (Q99500 whole entry): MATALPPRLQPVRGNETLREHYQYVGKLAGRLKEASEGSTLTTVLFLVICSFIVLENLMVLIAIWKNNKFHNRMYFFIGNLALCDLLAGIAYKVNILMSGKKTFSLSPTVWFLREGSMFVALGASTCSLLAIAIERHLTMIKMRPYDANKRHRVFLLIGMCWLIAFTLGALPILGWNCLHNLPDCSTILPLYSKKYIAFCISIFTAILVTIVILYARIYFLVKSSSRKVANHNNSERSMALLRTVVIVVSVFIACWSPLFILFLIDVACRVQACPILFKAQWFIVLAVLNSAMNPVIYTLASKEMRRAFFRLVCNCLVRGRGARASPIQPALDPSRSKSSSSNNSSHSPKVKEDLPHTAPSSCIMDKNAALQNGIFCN
T1 sequence (P21453 whole entry): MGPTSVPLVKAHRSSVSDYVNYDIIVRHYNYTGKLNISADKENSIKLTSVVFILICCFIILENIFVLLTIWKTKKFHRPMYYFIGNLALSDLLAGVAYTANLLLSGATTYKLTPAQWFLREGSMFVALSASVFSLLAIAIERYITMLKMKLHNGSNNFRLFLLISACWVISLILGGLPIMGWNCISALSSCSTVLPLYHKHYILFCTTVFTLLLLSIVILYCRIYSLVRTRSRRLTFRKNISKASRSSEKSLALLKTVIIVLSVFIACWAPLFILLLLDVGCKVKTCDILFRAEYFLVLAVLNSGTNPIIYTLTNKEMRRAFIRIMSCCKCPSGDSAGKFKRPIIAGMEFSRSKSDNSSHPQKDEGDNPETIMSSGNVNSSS

SMILES: O=C(O)C1CN(Cc2ccc(-c3nc4ccc(C(=O)N5CCSC5)cc4s3)c(F)c2)C1
- EC50 [1]: 2710 nM
- Efficacy [2]: 110%
- EC50 [3]: 7420 nM
- Efficacy [4]: 21%

SMILES: CCC1SCCN1C(=O)c1ccc2nc(-c3ccc(CN4CC(C(=O)O)C4)cc3F)sc2c1 (stereo in doubt; (-)-11f) [listing 1 of 2 here]
- Efficacy [2]: 106%
- Efficacy [4]: 36%

SMILES: O=C(O)C1CN(Cc2ccc(-c3nc4ccc(C(=O)N5CCCCC5)cc4s3)c(F)c2)C1
- EC50 [1]: 1170 nM
- Efficacy [2]: 95%
- EC50 [3]: > 25000 nM

SMILES: CCC1SCCN1C(=O)c1ccc2nc(-c3ccc(CN4CC(C(=O)O)C4)cc3F)sc2c1 (single isomer, unassigned; (+)) [listing 1 of 2 here]
- EC50 [1]: 17 nM
- EC50 [3]: 390 nM
- Activity [5]: 55%
- concentration ([6]; in vivo, 4 h): 190 nM
- Ratio [7]: 10

SMILES: O=C(O)C1CN(Cc2ccc(-c3nc4ccc(C5(c6ccccc6)CC5)nc4s3)c(F)c2)C1
- EC50 [1]: 2 nM
- EC50 [3]: 888 nM

SMILES: CC(C)C1SCCN1C(=O)c1ccc2nc(-c3ccc(CN4CC(C(=O)O)C4)cc3F)sc2c1 (racemic)
- EC50 [1]: 49 nM
- Efficacy [2]: 96%
- EC50 [3]: 900 nM
- Efficacy [4]: 87%

SMILES: CC1SCCN1C(=O)c1ccc2nc(-c3ccc(CN4CC(C(=O)O)C4)cc3F)sc2c1 (racemic)
- EC50 [1]: 42 nM
- Efficacy [2]: 90%
- EC50 [3]: 2040 nM
- Efficacy [4]: 71%

SMILES: O=C(O)C1CN(Cc2ccc(-c3nc4ccc(C(=O)N5CCCCCC5)cc4s3)c(F)c2)C1
- EC50 [1]: 2720 nM
- Efficacy [2]: 108%
- EC50 [3]: > 25000 nM

SMILES: O=C(O)C1CN(Cc2ccc(-c3nc4ccc(C5(c6ccccn6)CC5)cc4s3)c(F)c2)C1
- EC50 [1]: 240 nM
- Efficacy [2]: 90%
- EC50 [3]: > 25000 nM
- Ratio EC50 [8]: > 105

SMILES: O=C(O)C1CN(Cc2ccc(-c3nc4cc(Cc5ccccc5)ccc4s3)c(F)c2)C1
- EC50 [1]: 41 nM
- EC50 [3]: 1210 nM
- Activity [9]: 58%

SMILES: O=C(c1ccc2nc(-c3ccc(CN4CC(C(=O)O)C4)cc3F)sc2c1)c1ccccn1
- EC50 [1]: 1300 nM
- Efficacy [2]: 50%
- EC50 [3]: > 25000 nM

SMILES: CC(c1ccc2sc(-c3ccc(CN4CC(C(=O)O)C4)cc3F)nc2c1)c1ccccn1 (racemic)
- EC50 [1]: 2370 nM
- Efficacy [2]: 62%
- EC50 [3]: > 25000 nM

SMILES: CCC(c1ccc2nc(-c3ccc(CN4CC(C(=O)O)C4)cc3F)sc2c1)c1ccccn1 (single isomer, unassigned; (+)) [listing 1 of 2 here]
- EC50 [1]: 520 nM
- EC50 [3]: 9750 nM

SMILES: O=C(O)C1CN(Cc2ccc(-c3nc4ccc(C(=O)N5CCCC5)cc4s3)c(F)c2)C1
- EC50 [1]: > 20000 nM
- EC50 [3]: > 25000 nM

SMILES: CCC1SCCN1C(=O)c1ccc2nc(-c3ccc(CN4CC(C(=O)O)C4)cc3F)sc2c1 (stereo in doubt; (-)-11f) [listing 2 of 2 here]
- EC50 [1]: 150 nM
- EC50 [3]: 6240 nM
- Activity [5]: 24%
- concentration at 4 h ([6]; Lewis, plasma): 130 nM

SMILES: O=C(O)C1CN(Cc2ccc(-c3nc4ccc(Cc5ccccn5)cc4s3)c(F)c2)C1
- EC50 [1]: 1960 nM
- Efficacy [2]: 71%
- EC50 [3]: > 25000 nM

SMILES: CCC(c1ccc2nc(-c3ccc(CN4CC(C(=O)O)C4)cc3F)sc2c1)c1ccccn1 (single isomer, unassigned) [listing 1 of 2 here]
- EC50 [1]: 100 nM
- EC50 [3]: 2060 nM

SMILES: CCC(c1ccc2nc(-c3ccc(CN4CC(C(=O)O)C4)cc3F)sc2c1)c1ccccn1 (single isomer, unassigned) [listing 2 of 2 here]
- Efficacy [2]: 95%
- Efficacy [4]: 82%

SMILES: CC1(C)SCCN1C(=O)c1ccc2nc(-c3ccc(CN4CC(C(=O)O)C4)cc3F)sc2c1
- EC50 [1]: 430 nM
- Efficacy [2]: 80%
- EC50 [3]: 2680 nM
- Efficacy [4]: 72%

SMILES: CCC(c1ccc2nc(-c3ccc(CN4CC(C(=O)O)C4)cc3F)sc2c1)c1ccccn1 (single isomer, unassigned; (+)) [listing 2 of 2 here]
- Efficacy [2]: 93%
- Efficacy [4]: 30%

SMILES: CC(c1ccc2nc(-c3ccc(CN4CC(C(=O)O)C4)cc3F)sc2c1)c1ccccn1 (racemic)
- EC50 [1]: 570 nM
- Efficacy [2]: 79%
- EC50 [3]: > 25000 nM

SMILES: O=C(O)C1CN(Cc2ccc(-c3nc4cc(Cc5ccccn5)ccc4s3)c(F)c2)C1
- EC50 [1]: 680 nM
- Efficacy [2]: 94%
- EC50 [3]: > 25000 nM
- Ratio EC50 [8]: > 37

SMILES: CCC1SCCN1C(=O)c1ccc2nc(-c3ccc(CN4CC(C(=O)O)C4)cc3F)sc2c1 (single isomer, unassigned; (+)) [listing 2 of 2 here]
- Efficacy [2]: 107%
- Efficacy [4]: 82%
- Ratio EC50 [8]: 23
